Test results taken from paper PMC3738144 (British Journal of Cancer, 2013).

How the values were obtained:
[1] = test system: patients with stage IIIB/IV NSCLC; assay type: in vivo, human
[2] = test system: patients with stage IIIB/IV NSCLC; assay: Safety assessment: adverse events graded by CTCAE version 3.0; assay type: in vivo, human
[3] = Plasma pharmacokinetics of lenvatinib, carboplatin and paclitaxel; assay type: in vivo; settings: human, oral
[4] = test system: plasma angiogenic proteins and cytokines; assay: Plasma biomarker; assay type: in vivo, human; settings: median (minimum–maximum), lenvatinib with carboplatin/paclitaxel
[5] = test system: NSCLC (stage IIIB/IV) target lesions; assay: Antitumor activity by RECIST version 1.0; assay type: in vivo, human
Method in brief: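 Chemotherapy-naïve stage IIIB/IV NSCLC patients (20–74 y, ECOG 0–1, ≥1 measurable lesion) took oral test compound continuously BID. […] Investigators assessed tumours by RECIST 1.0 every two cycles. PFS ran from treatment start to PD or death (Kaplan–Meier).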

[6] = 4 mg BID (n=22) with carboplatin/paclitaxel
[7] = 4 mg level (22 patients) with carboplatin/paclitaxel
[8] = 6 mg BID (n=6) with carboplatin/paclitaxel

SMILES: COc1cc2nccc(Oc3ccc(NC(=O)NC4CC4)c(Cl)c3)c2cc1C(N)=O [lenvatinib, Lenvatinib]
- dose-limiting toxicities (DLTs) ([1]; 4 mg BID (n=6), dose-finding cohort): No DLTs
- maximum tolerated dose (MTD) of lenvatinib ([1]; oral, with carboplatin (AUC 6)/paclitaxel (200 mg m^−2) day 1 every 3 weeks, advanced NSCLC): 4 mg BID
- patients with a treatment-related serious AE ([2]; 4 mg BID): 7 n
- Anaemia Grade 3, treatment-related adverse event [2, 6]: 3 (14) n (%)
- Anaemia Grade 4, treatment-related adverse event [2, 6]: 0 n (%)
- Anal abscess Grade 3, treatment-related adverse event [2, 6]: 1 (5) n (%)
- Anal abscess Grade 4, treatment-related adverse event [2, 6]: 0 n (%)
- Decreased appetite Grade 3, treatment-related adverse event [2, 6]: 1 (5) n (%)
- Decreased appetite Grade 4, treatment-related adverse event [2, 6]: 0 n (%)
- Diarrhoea Grade 3, treatment-related adverse event [2, 6]: 1 (5) n (%)
- Diarrhoea Grade 4, treatment-related adverse event [2, 6]: 0 n (%)
- Febrile neutropenia Grade 3, treatment-related adverse event [2, 6]: 5 (23) n (%)
- Febrile neutropenia Grade 4, treatment-related adverse event [2, 6]: 0 n (%)
- Gingival infection Grade 3, treatment-related adverse event [2, 6]: 1 (5) n (%)
- Gingival infection Grade 4, treatment-related adverse event [2, 6]: 0 n (%)
- Hypertension Grade 3, treatment-related adverse event [2, 6]: 8 (36) n (%)
- Hypertension Grade 4, treatment-related adverse event [2, 6]: 0 n (%)
- Hypocalcemia Grade 3, treatment-related adverse event [2, 6]: 1 (5) n (%)
- Hypocalcemia Grade 4, treatment-related adverse event [2, 6]: 0 n (%)
- Hyponatremia Grade 3, treatment-related adverse event [2, 6]: 1 (5) n (%)
- Hyponatremia Grade 4, treatment-related adverse event [2, 6]: 0 n (%)
- Leukopenia Grade 3, treatment-related adverse event [2, 6]: 10 (46) n (%)
- Leukopenia Grade 4, treatment-related adverse event [2, 6]: 1 (5) n (%)
- Lymphopenia Grade 3, treatment-related adverse event [2, 6]: 1 (5) n (%)
- Lymphopenia Grade 4, treatment-related adverse event [2, 6]: 0 n (%)
- Nausea Grade 3, treatment-related adverse event [2, 6]: 1 (5) n (%)
- Nausea Grade 4, treatment-related adverse event [2, 6]: 0 n (%)
- Neurogenic bladder Grade 3, treatment-related adverse event [2, 6]: 1 (5) n (%)
- Neurogenic bladder Grade 4, treatment-related adverse event [2, 6]: 0 n (%)
- Neutropenia Grade 3, treatment-related adverse event [2, 6]: 0 n (%)
- Neutropenia Grade 4, treatment-related adverse event [2, 6]: 21 (95) n (%)
- Peripheral sensory neuropathy Grade 3, treatment-related adverse event [2, 6]: 1 (5) n (%)
- Peripheral sensory neuropathy Grade 4, treatment-related adverse event [2, 6]: 0 n (%)
- Pneumonia Grade 3, treatment-related adverse event [2, 6]: 1 (5) n (%)
- Pneumonia Grade 4, treatment-related adverse event [2, 6]: 0 n (%)
- Proteinuria Grade 3, treatment-related adverse event [2, 6]: 2 (9) n (%)
- Proteinuria Grade 4, treatment-related adverse event [2, 6]: 0 n (%)
- Pyelonephritis Grade 3, treatment-related adverse event [2, 6]: 1 (5) n (%)
- Pyelonephritis Grade 4, treatment-related adverse event [2, 6]: 0 n (%)
- Syncope Grade 3, treatment-related adverse event [2, 6]: 0 n (%)
- Syncope Grade 4, treatment-related adverse event [2, 6]: 0 n (%)
- Thrombocytopenia Grade 3, treatment-related adverse event [2, 6]: 4 (18) n (%)
- Thrombocytopenia Grade 4, treatment-related adverse event [2, 6]: 2 (9) n (%)
- Thrombosis Grade 3, treatment-related adverse event [2, 6]: 1 (5) n (%)
- Thrombosis Grade 4, treatment-related adverse event [2, 6]: 0 n (%)
- Vomiting Grade 3, treatment-related adverse event [2, 6]: 1 (5) n (%)
- Vomiting Grade 4, treatment-related adverse event [2, 6]: 0 n (%)
- Weight decreased Grade 3, treatment-related adverse event [2, 6]: 1 (5) n (%)
- Weight decreased Grade 4, treatment-related adverse event [2, 6]: 0 n (%)
- alopecia incidence (all grades) [2, 7]: 95%
- arthralgia incidence (all grades) [2, 7]: 95%
- grade 3 or 4 febrile neutropenia [2, 7]: 23%
- grade 3 or 4 hypertension [2, 7]: 36%
- grade 3 or 4 leukopenia [2, 7]: 50%
- grade 3 or 4 neutropenia [2, 7]: 95%
- grade 3 or 4 thrombocytopenia [2, 7]: 27%
- leukopenia incidence (all grades) [2, 7]: 95%
- neutropenia incidence (all grades) [2, 7]: 95%
- peripheral sensory neuropathy incidence (all grades) [2, 7]: 95%
- patients with a treatment-related serious AE ([2]; 6 mg BID): 2 n
- Anaemia Grade 3, treatment-related adverse event [2, 8]: 0 n (%)
- Anaemia Grade 4, treatment-related adverse event [2, 8]: 0 n (%)
- Anal abscess Grade 3, treatment-related adverse event [2, 8]: 0 n (%)
- Anal abscess Grade 4, treatment-related adverse event [2, 8]: 0 n (%)
- Decreased appetite Grade 3, treatment-related adverse event [2, 8]: 0 n (%)
- Decreased appetite Grade 4, treatment-related adverse event [2, 8]: 0 n (%)
- Diarrhoea Grade 3, treatment-related adverse event [2, 8]: 0 n (%)
- Diarrhoea Grade 4, treatment-related adverse event [2, 8]: 0 n (%)
- Febrile neutropenia Grade 3, treatment-related adverse event [2, 8]: 1 (17) n (%)
- Febrile neutropenia Grade 4, treatment-related adverse event [2, 8]: 0 n (%)
- Gingival infection Grade 3, treatment-related adverse event [2, 8]: 1 (17) n (%)
- Gingival infection Grade 4, treatment-related adverse event [2, 8]: 0 n (%)
- Hypertension Grade 3, treatment-related adverse event [2, 8]: 4 (67) n (%)
- Hypertension Grade 4, treatment-related adverse event [2, 8]: 0 n (%)
- Hypocalcemia Grade 3, treatment-related adverse event [2, 8]: 0 n (%)
- Hypocalcemia Grade 4, treatment-related adverse event [2, 8]: 0 n (%)
- Hyponatremia Grade 3, treatment-related adverse event [2, 8]: 0 n (%)
- Hyponatremia Grade 4, treatment-related adverse event [2, 8]: 0 n (%)
- Leukopenia Grade 3, treatment-related adverse event [2, 8]: 2 (33) n (%)
- Leukopenia Grade 4, treatment-related adverse event [2, 8]: 1 (17) n (%)
- Lymphopenia Grade 3, treatment-related adverse event [2, 8]: 0 n (%)
- Lymphopenia Grade 4, treatment-related adverse event [2, 8]: 0 n (%)
- Nausea Grade 3, treatment-related adverse event [2, 8]: 0 n (%)
- Nausea Grade 4, treatment-related adverse event [2, 8]: 0 n (%)
- Neurogenic bladder Grade 3, treatment-related adverse event [2, 8]: 0 n (%)
- Neurogenic bladder Grade 4, treatment-related adverse event [2, 8]: 0 n (%)
- Neutropenia Grade 3, treatment-related adverse event [2, 8]: 0 n (%)
- Neutropenia Grade 4, treatment-related adverse event [2, 8]: 5 (83) n (%)
- Peripheral sensory neuropathy Grade 3, treatment-related adverse event [2, 8]: 0 n (%)
- Peripheral sensory neuropathy Grade 4, treatment-related adverse event [2, 8]: 0 n (%)
- Pneumonia Grade 3, treatment-related adverse event [2, 8]: 2 (33) n (%)
- Pneumonia Grade 4, treatment-related adverse event [2, 8]: 0 n (%)
- Proteinuria Grade 3, treatment-related adverse event [2, 8]: 0 n (%)
- Proteinuria Grade 4, treatment-related adverse event [2, 8]: 0 n (%)
- Pyelonephritis Grade 3, treatment-related adverse event [2, 8]: 0 n (%)
- Pyelonephritis Grade 4, treatment-related adverse event [2, 8]: 0 n (%)
- Syncope Grade 3, treatment-related adverse event [2, 8]: 1 (17) n (%)
- Syncope Grade 4, treatment-related adverse event [2, 8]: 0 n (%)
- Thrombocytopenia Grade 3, treatment-related adverse event [2, 8]: 0 n (%)
- Thrombocytopenia Grade 4, treatment-related adverse event [2, 8]: 0 n (%)
- Thrombosis Grade 3, treatment-related adverse event [2, 8]: 0 n (%)
- Thrombosis Grade 4, treatment-related adverse event [2, 8]: 0 n (%)
- Vomiting Grade 3, treatment-related adverse event [2, 8]: 0 n (%)
- Vomiting Grade 4, treatment-related adverse event [2, 8]: 0 n (%)
- Weight decreased Grade 3, treatment-related adverse event [2, 8]: 0 n (%)
- Weight decreased Grade 4, treatment-related adverse event [2, 8]: 0 n (%)
- SAE febrile neutropenia ([2]; all 28 patients): 7%
- SAE pneumonia ([2]; all 28 patients): 7%
- deaths ([2]; all 28 patients): No deaths were reported
- patients with a treatment-related serious AE ([2]; all 28 patients (4 and 6 mg BID)): Nine
- changes in mean QT interval and QTcF ([2]; combination or maintenance therapy): no changes of clinical importance
- Cmax ([3]; 4 mg): 97.5 ± 38.4 ng/mL
- Tmax ([3]; 4 mg, tmax, lenvatinib in plasma, lenvatinib 4 mg BID (n=6) with carboplatin/paclitaxel, median (minimum–maximum)): 4.18 h
- Cmax ([3]; 6 mg): 138 ± 35.3 ng/mL
- Tmax ([3]; 6 mg, Median time of maximum concentration (tmax), lenvatinib, across 4 and 6 mg BID groups): 4.18 to 4.27 h
- AUC(0-t) ([3]; 6 mg, mean AUC(0−t), lenvatinib, across 4 and 6 mg BID groups): 692 to 848 ng·h/mL
- FGF-2 plasma, observed value ([4]; Cycle 1 day 8 (n=26)): 17.2 (7–59) pg ml^−1
- G-CSF plasma, observed value ([4]; Cycle 1 day 8 (n=26)): 7.6 (3–27) pg ml^−1
- HGF plasma, observed value ([4]; Cycle 1 day 8 (n=26)): 244.0 (163–353) pg ml^−1
- PDGF-B plasma, observed value ([4]; Cycle 1 day 8 (n=26)): 237.9 (14–2849) pg ml^−1
- SCF plasma, observed value ([4]; Cycle 1 day 8 (n=26)): 101.0 (54–173) pg ml^−1
- FGF-2 plasma, observed value ([4]; Cycle 1 day 22 (n=26)): 16.0 (7–57) pg ml^−1
- G-CSF plasma, observed value ([4]; Cycle 1 day 22 (n=26)): 7.5 (2–17) pg ml^−1
- IL-8 plasma, observed value ([4]; Cycle 1 day 22 (n=26)): 4.4 (3–15) pg ml^−1
- SCF plasma, observed value ([4]; Cycle 1 day 22 (n=26)): 102.9 (43–184) pg ml^−1
- SDF1α plasma, observed value ([4]; Cycle 1 day 22 (n=26)): 76.9 (30–140) pg ml^−1
- Best response CR [5, 6]: 1 (5) n (%)
- Best response NE [5, 6]: 1 (5) n (%)
- Best response PD [5, 6]: 1 (5) n (%)
- Best response PR [5, 6]: 14 (64) n (%)
- Best response SD [5, 6]: 5 (23) n (%)
- ORR (CR+PR) [5, 6]: 15 (68) n (%)
- Median PFS ([5]; 4 mg BID groups with carboplatin/paclitaxel): 9.0 months
- Best response CR [5, 8]: 0 (0) n (%)
- Best response NE [5, 8]: 2 (33) n (%)
- Best response PD [5, 8]: 0 (0) n (%)
- Best response PR [5, 8]: 2 (33) n (%)
- Best response SD [5, 8]: 2 (33) n (%)
- ORR (CR+PR) [5, 8]: 2 (33) n (%)
- complete response ([5]; 22 patients at the 4 mg level): 5%
- partial response ([5]; 22 patients at the 4 mg level): 64%
- Best response CR ([5]; Total (n=28)): 1 (4) n (%)
- Best response NE ([5]; Total (n=28)): 3 (11) n (%)
- Best response PD ([5]; Total (n=28)): 1 (4) n (%)
- Best response PR ([5]; Total (n=28)): 16 (57) n (%)
- Best response SD ([5]; Total (n=28)): 7 (25) n (%)
- ORR (CR+PR) ([5]; Total (n=28)): 17 (61) n (%)
- Median PFS ([5]; total): 9.0 months
- median duration of response ([5]; total): 7.0 months
